Assay results: ChEMBL document CHEMBL1153798, “Substituted tetrahydroquinolines as potent allosteric inhibitors of reverse transcriptase and its key mutants” (Bioorg Med Chem Lett, 2009); call rule not given here

Legend:
[1] = Oral bioavailability in Beagle dog at 1 mg/kg; assay type: ADME, organism-based, Canis lupus familiaris; conditions: in vivo
In short: (§1)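 Beagle dogs (n = 2) dosed singly, po 1 mg/kg and iv 0.5 mg/kg; iv cassette co-administered with other analogues at 0.125 mg/kg. Interanimal variability below 20%.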

[2] = test system: Human immunodeficiency virus 1; experiment: Antiviral activity against HIV1 R8 infected human MT4 cells assessed as drug level required for 95% inhibition in the presence of 10% fetal bovine serum; assay type: functional
In short: (§2)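 Spread assay: MT-4 human T-lymphoid cells in RPMI 1640 with either 10% FBS or 50% NHS; CIC95 taken as the concentration blocking >95% of virus spread. Wild-type virus H9IIIB or R8 as stated per line. Geometric mean of at least two determinations, individual values within 25% of the mean.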

[3] = test system: Human immunodeficiency virus 1; experiment: Antiviral activity against HIV1 carrying reverse transcriptase V106A/G190A/F227L mutant infected human MT4 cells by phenoscreen assay in the presence of 40 percent normal human serum; assay type: functional, organism-based; conditions: Human immunodeficiency virus 1, MT4
In short: (§3)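 Phenotypic recombinant-virus assay (Phenoscreen, Monogram Bioscience), run with 40% normal human serum present. IC50 is the compound concentration in cell culture that inhibits viral replication by 50%.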

[4] = test system: Human immunodeficiency virus 1; experiment: Antiviral activity against HIV1 carrying reverse transcriptase Y181C/G190A mutant infected human MT4 cells by phenoscreen assay in the presence of 40 percent normal human serum; assay type: functional, organism-based; conditions: Human immunodeficiency virus 1, MT4; in short: as §3
[5] = test system: Human immunodeficiency virus 1; experiment: Antiviral activity against HIV1 carrying reverse transcriptase K103N/P225H mutant infected human MT4 cells by phenoscreen assay in the presence of 40 percent normal human serum; assay type: functional, organism-based; conditions: Human immunodeficiency virus 1, MT4; in short: as §3
[6] = test system: Human immunodeficiency virus 1; experiment: Ratio of IC50 for HIV1 carrying reverse transcriptase Y188L mutant to IC50 for wild type HIV1 in the presence of 40% normal human serum; assay type: functional
[7] = test system: Human immunodeficiency virus 1; experiment: Antiviral activity against HIV1 carrying reverse transcriptase […] mutant infected human MT4 cells by phenoscreen assay in the presence of 40 percent normal human serum; assay type: functional, organism-based; conditions: Human immunodeficiency virus 1, MT4; in short: as §3
[8] = test system: Human immunodeficiency virus 1; experiment: Antiviral activity against HIV1 R8 infected human MT4 cells assessed as drug level required for 95% inhibition in the presence of 50% normal human serum; assay type: functional; in short: as §2
[9] = test system: Human immunodeficiency virus 1; experiment: Antiviral activity against HIV1 carrying reverse transcriptase Y188L mutant infected human MT4 cells by phenoscreen assay in the presence of 40 percent normal human serum; assay type: functional, organism-based; conditions: Human immunodeficiency virus 1, MT4; in short: as §3
[10] = Half life in Sprague-Dawley rat at 10 mg/kg, po and 2 mg/kg, iv; assay type: ADME, organism-based; conditions: in vivo
[11] = test system: Human immunodeficiency virus 1; experiment: Ratio of IC50 for HIV1 carrying reverse transcriptase […] mutant to IC50 for wild type HIV1 in the presence of 40% normal human serum; assay type: functional
[12] = Activity of CYP3A4 in rat liver microsomes assessed as oxidation of tetrahydroquinoline ring; assay type: ADME, Microsome
[13] = test system: Human immunodeficiency virus 1; experiment: Antiviral activity against HIV1 carrying reverse transcriptase K103N/Y181C mutant infected human MT4 cells by phenoscreen assay in the presence of 40 percent normal human serum; assay type: functional, organism-based; conditions: Human immunodeficiency virus 1, MT4; in short: as §3
[14] = test system: Human immunodeficiency virus 1; experiment: Ratio of IC50 for HIV1 carrying reverse transcriptase Y181C mutant to IC50 for wild type HIV1 in the presence of 40% normal human serum; assay type: functional
[15] = test system: Human immunodeficiency virus 1; experiment: Antiviral activity against HIV1 carrying reverse transcriptase K101E/G190A mutant infected human MT4 cells by phenoscreen assay in the presence of 40 percent normal human serum; conditions: Human immunodeficiency virus 1, MT4
[16] = test system: Human immunodeficiency virus 1; experiment: Ratio of IC50 for HIV1 carrying reverse transcriptase Y181C/G190A mutant to IC50 for wild type HIV1 in the presence of 40% normal human serum; assay type: functional
[17] = test system: Human immunodeficiency virus 1; experiment: Ratio of IC50 for HIV1 carrying reverse transcriptase K103N/G190A mutant to IC50 for wild type HIV1 in the presence of 40% normal human serum; assay type: functional
[18] = test system: Human immunodeficiency virus 1; experiment: Antiviral activity against HIV1 carrying reverse transcriptase K101E/ Y181C/G190A mutant infected human MT4 cells by phenoscreen assay in the presence of 40 percent normal human serum; conditions: Human immunodeficiency virus 1, MT4
[19] = test system: Human immunodeficiency virus 1; experiment: Antiviral activity against HIV1 carrying reverse transcriptase K103N/V179E mutant infected human MT4 cells by phenoscreen assay in the presence of 40 percent normal human serum; assay type: functional, organism-based; conditions: Human immunodeficiency virus 1, MT4; in short: as §3
[20] = test system: Human immunodeficiency virus 1; experiment: Antiviral activity against HIV1 carrying reverse transcriptase G190A mutant infected human MT4 cells by phenoscreen assay in the presence of 40 percent normal human serum; conditions: Human immunodeficiency virus 1, MT4
[21] = test system: Human immunodeficiency virus 1; experiment: Antiviral activity against HIV1 carrying reverse transcriptase K103N/ Y181C/G190A mutant infected human MT4 cells by phenoscreen assay in the presence of 40 percent normal human serum; assay type: functional, organism-based; conditions: Human immunodeficiency virus 1, MT4; in short: as §3
Rattus norvegicus = experiment: Hepatic clearance in Sprague-Dawley rat at 10 mg/kg, po and 2 mg/kg, iv; assay type: ADME, organism-based, Liver; conditions: in vivo
[22] = test system: Human immunodeficiency virus 1; experiment: Antiviral activity against HIV1 3B infected human MT4 cells assessed as drug level required for 95% inhibition in the presence of 10% fetal bovine serum; assay type: functional; in short: as §2
[23] = Activity of CYP3A4 in rat bile assessed as oxidation of tetrahydroquinoline ring; assay type: ADME
[24] = test system: Human immunodeficiency virus 1; experiment: Antiviral activity against HIV1 carrying reverse transcriptase K103N mutant infected human MT4 cells by phenoscreen assay in the presence of 40 percent normal human serum; assay type: functional, organism-based; conditions: Human immunodeficiency virus 1, MT4; in short: as §3
[25] = Half life in Beagle dog at 1 mg/kg, po and 0.5 mg/kg, iv; assay type: ADME, organism-based, Canis lupus familiaris; conditions: in vivo; in short: as §1
[26] = test system: Human immunodeficiency virus 1; experiment: Ratio of IC50 for HIV1 carrying reverse transcriptase […]/ Y181C/G190A mutant to IC50 for wild type HIV1 in the presence of 40% normal human serum; assay type: functional
[27] = test system: Human immunodeficiency virus 1; experiment: Ratio of IC50 for HIV1 carrying reverse transcriptase K103N/Y181C mutant to IC50 for wild type HIV1 in the presence of 40% normal human serum; assay type: functional
[28] = test system: Human immunodeficiency virus 1; experiment: Ratio of IC50 for HIV1 carrying reverse transcriptase G190A mutant to IC50 for wild type HIV1 in the presence of 40% normal human serum; assay type: functional
[29] = test system: Human immunodeficiency virus 1; experiment: Ratio of IC50 for HIV1 carrying reverse transcriptase G190S mutant to IC50 for wild type HIV1 in the presence of 40% normal human serum; assay type: functional
[30] = test system: Human immunodeficiency virus 1; experiment: Ratio of IC50 for HIV1 carrying reverse transcriptase K103N/P225H mutant to IC50 for wild type HIV1 in the presence of 40% normal human serum; assay type: functional
[31] = Activity of CYP3A4 in rat plasma assessed as oxidation of tetrahydroquinoline ring; assay type: ADME, cell-free
[32] = Volume of distribution in Beagle dog at 1 mg/kg, po and 0.5 mg/kg, iv; assay type: ADME, organism-based, Canis lupus familiaris; conditions: in vivo, read-out: Vdss; in short: as §1
[33] = test system: Human immunodeficiency virus 1; experiment: Ratio of IC50 for HIV1 carrying reverse transcriptase […]/G190A mutant to IC50 for wild type HIV1 in the presence of 40% normal human serum; assay type: functional
[34] = test system: Human immunodeficiency virus 1; experiment: Ratio of IC50 for HIV1 carrying reverse transcriptase K103N/V179E mutant to IC50 for wild type HIV1 in the presence of 40% normal human serum; assay type: functional
[35] = test system: Human immunodeficiency virus 1; experiment: Antiviral activity against HIV1 carrying reverse transcriptase Y181C mutant infected human MT4 cells by phenoscreen assay in the presence of 40 percent normal human serum; assay type: functional, organism-based; conditions: Human immunodeficiency virus 1, MT4; in short: as §3
[36] = test system: Human immunodeficiency virus 1; experiment: Antiviral activity against HIV1 carrying reverse transcriptase K103N/G190A mutant infected human MT4 cells by phenoscreen assay in the presence of 40 percent normal human serum; assay type: functional, organism-based; conditions: Human immunodeficiency virus 1, MT4; in short: as §3
[37] = test system: Human immunodeficiency virus 1; experiment: Antiviral activity against HIV1 carrying reverse transcriptase […]/G190A mutant infected human MT4 cells in the presence of 40 percent normal human serum; assay type: functional; in short: as §3
[38] = test system: Human immunodeficiency virus 1; experiment: Ratio of IC50 for HIV1 carrying reverse transcriptase K103N mutant to IC50 for wild type HIV1 in the presence of 40% normal human serum; assay type: functional
[39] = test system: Human immunodeficiency virus 1; experiment: Antiviral activity against HIV1 carrying reverse transcriptase G190S mutant infected human MT4 cells by phenoscreen assay in the presence of 40 percent normal human serum; conditions: Human immunodeficiency virus 1, MT4
[40] = test system: Human immunodeficiency virus 1; experiment: Ratio of IC50 for HIV1 carrying reverse transcriptase V106A/G190A/F227L mutant to IC50 for wild type HIV1 in the presence of 40% normal human serum; assay type: functional
[41] = test system: Human immunodeficiency virus 1; experiment: Antiviral activity against HIV1 3B infected human MT4 cells assessed as drug level required for 95% inhibition in the presence of 50% normal human serum; assay type: functional; in short: as §2
[42] = Activity of CYP3A4 in rat hepatocytes assessed as oxidation of tetrahydroquinoline ring; assay type: ADME, cell-based, Hepatocyte
[43] = test system: Human immunodeficiency virus 1; experiment: Antiviral activity against HIV1 infected human MT4 cells by phenoscreen assay in the presence of 40 percent normal human serum; assay type: functional, organism-based; conditions: Human immunodeficiency virus 1, MT4

## NS(=O)(=O)c1ccc(NC(=O)CSC(=O)N2CCCc3cc(Cl)cc(Cl)c32)c(Cl)c1
[1]
  bioavailability: 30%
[2]
  Activity: 18 nM
[3]
  IC50: > 1000 nM
[4]
  IC50: 327 nM
[5]
  IC50: 3.2 nM
[6]
  fold change (FC): >833
[7]
  IC50: 5.5 nM
[8]
  Activity: 33 nM
[9]
  IC50: > 1000 nM
[10]
  half-life: 0.4 h
[11]
  fold change (FC): 4.6
[12]
  Activity: Active
[13]
  IC50: 64.2 nM
[14]
  fold change (FC): 14
[15]
  IC50: 113 nM
[16]
  fold change (FC): 272.5
[17]
  fold change (FC): 6.8
[18]
  IC50: > 1000 nM
[19]
  IC50: 2.2 nM
[20]
  IC50: 12.1 nM
[21]
  IC50: > 1000 nM
Rattus norvegicus
  CL: 109 mL/min/kg
[22]
  ID95: 13 nM
[23]
  Activity: Active
[24]
  IC50: 0.9 nM
[25]
  half-life: 4.9 h
[26]
  fold change (FC): >833
[27]
  fold change (FC): 53.5
[28]
  fold change (FC): 10.1
[29]
  fold change (FC): 51.6
[30]
  fold change (FC): 2.7
[31]
  Activity: Active
[32]
  Vd: 5 L/kg
[33]
  fold change (FC): 94.3
[34]
  fold change (FC): 1.8
[35]
  IC50: 16.8 nM
[36]
  IC50: 8.2 nM
[37]
  fold change (FC): 94.3
[38]
  fold change (FC): 0.8
[39]
  IC50: 61.9 nM
[40]
  fold change (FC): >833
[41]
  ID95: 40 nM
[42]
  Activity: Active
[43]
  IC50: 1.2 nM
